Assay results as given in the M2OR odorant receptor database.
Substitutions are numbered along the chain they refer to.

Experiments:
Conditions in all cases: stereoisomer not certain
OR1F12P (Homo sapiens) = biological target: T1, OR1F12P (Homo sapiens) (UniProt Q8NHA8)
T1 sequence (whole entry): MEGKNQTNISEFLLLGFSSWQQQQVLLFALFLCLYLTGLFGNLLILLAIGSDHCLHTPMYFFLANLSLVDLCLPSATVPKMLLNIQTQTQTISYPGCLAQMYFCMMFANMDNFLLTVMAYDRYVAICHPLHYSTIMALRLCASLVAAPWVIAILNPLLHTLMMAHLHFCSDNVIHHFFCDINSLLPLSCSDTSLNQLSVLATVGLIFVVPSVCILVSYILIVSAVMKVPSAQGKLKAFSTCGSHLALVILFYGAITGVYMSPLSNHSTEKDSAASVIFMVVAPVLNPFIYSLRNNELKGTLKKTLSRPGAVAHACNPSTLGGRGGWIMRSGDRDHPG
Summary of the method: (§1)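 Assay methods differ from source to source, frequently being transient luciferase assays in mammalian cell lines. For each receptor–molecule pair, the label responsive (active) applies when the original authors judged the measured signal statistically different from baseline, and non-responsive (inactive) applies otherwise.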

OR1F1 = test system: T2, OR1F1
T2 sequence (whole entry): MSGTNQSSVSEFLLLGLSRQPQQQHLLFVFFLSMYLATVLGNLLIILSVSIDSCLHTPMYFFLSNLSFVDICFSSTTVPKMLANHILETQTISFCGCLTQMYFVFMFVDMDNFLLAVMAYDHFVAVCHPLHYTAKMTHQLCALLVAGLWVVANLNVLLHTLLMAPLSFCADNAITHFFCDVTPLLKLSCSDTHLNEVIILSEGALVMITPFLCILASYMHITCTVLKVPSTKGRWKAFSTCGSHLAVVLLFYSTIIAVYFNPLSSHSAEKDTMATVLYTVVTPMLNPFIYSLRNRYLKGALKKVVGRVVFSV
Summary of the method: as §1

OR1G1 (Homo sapiens) = biological target: T3, OR1G1 (Homo sapiens) (UniProt P47890)
T3 sequence (whole entry): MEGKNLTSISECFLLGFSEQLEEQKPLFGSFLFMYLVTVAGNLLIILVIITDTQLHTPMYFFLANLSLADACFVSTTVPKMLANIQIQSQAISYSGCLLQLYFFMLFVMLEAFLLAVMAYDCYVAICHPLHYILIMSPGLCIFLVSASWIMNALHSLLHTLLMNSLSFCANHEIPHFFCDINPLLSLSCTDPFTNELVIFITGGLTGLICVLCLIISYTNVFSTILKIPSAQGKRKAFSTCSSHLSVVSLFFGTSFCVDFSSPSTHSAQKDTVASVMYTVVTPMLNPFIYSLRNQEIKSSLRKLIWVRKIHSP
Summary of the method: as §1

OR1I1 (Homo sapiens) = biological target: T4, OR1I1 (Homo sapiens) (UniProt O60431)
T4 sequence (whole entry): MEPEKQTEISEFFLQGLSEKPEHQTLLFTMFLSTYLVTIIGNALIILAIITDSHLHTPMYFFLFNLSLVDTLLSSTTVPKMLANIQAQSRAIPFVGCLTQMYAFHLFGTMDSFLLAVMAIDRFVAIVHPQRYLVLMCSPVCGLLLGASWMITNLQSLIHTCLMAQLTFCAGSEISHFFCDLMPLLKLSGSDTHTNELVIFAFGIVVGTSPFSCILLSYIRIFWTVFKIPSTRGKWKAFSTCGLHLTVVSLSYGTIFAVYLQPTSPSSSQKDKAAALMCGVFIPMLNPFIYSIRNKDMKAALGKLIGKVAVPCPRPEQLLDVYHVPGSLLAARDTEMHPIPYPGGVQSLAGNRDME
Summary of the method: as §1

OR1J1 (Homo sapiens) = biological target: T5, OR1J1 (Homo sapiens) (UniProt Q8NGS3)
T5 sequence (whole entry): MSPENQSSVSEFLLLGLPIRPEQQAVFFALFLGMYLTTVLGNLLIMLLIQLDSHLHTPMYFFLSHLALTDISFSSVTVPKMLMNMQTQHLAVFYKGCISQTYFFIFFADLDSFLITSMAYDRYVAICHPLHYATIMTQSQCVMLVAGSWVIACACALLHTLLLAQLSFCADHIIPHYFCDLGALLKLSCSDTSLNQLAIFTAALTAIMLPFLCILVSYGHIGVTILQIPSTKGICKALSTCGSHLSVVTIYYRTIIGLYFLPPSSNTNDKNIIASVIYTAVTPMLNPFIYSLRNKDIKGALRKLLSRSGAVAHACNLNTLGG
Summary of the method: as §1

OR1J2 (Homo sapiens) = biological target: T6, OR1J2 (Homo sapiens) (UniProt Q8NGS2)
T6 sequence (whole entry): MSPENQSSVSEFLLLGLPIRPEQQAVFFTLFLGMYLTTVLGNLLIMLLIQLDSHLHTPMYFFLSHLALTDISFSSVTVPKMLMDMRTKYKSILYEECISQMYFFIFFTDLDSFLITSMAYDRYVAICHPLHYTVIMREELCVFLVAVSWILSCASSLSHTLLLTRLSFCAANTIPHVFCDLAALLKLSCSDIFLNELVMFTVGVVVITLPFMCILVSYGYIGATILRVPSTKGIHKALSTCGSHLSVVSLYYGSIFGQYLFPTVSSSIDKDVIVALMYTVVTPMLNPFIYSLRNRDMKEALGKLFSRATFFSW
Summary of the method: as §1

OR1J4 (Homo sapiens) = biological target: T7, OR1J4 (Homo sapiens) (UniProt Q8NGS1)
T7 sequence (whole entry): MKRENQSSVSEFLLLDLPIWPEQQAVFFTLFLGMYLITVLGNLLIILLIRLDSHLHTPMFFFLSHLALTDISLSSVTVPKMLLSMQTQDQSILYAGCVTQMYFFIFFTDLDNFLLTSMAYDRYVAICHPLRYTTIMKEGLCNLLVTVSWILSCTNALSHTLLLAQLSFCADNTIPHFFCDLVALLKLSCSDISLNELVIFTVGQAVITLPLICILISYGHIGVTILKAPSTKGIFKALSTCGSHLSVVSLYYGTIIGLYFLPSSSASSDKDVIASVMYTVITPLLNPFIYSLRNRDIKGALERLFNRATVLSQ
Summary of the method: as §1

OR1K1 (Homo sapiens) = biological target: T8, OR1K1 (Homo sapiens) (UniProt Q8NGR3)
T8 sequence (whole entry): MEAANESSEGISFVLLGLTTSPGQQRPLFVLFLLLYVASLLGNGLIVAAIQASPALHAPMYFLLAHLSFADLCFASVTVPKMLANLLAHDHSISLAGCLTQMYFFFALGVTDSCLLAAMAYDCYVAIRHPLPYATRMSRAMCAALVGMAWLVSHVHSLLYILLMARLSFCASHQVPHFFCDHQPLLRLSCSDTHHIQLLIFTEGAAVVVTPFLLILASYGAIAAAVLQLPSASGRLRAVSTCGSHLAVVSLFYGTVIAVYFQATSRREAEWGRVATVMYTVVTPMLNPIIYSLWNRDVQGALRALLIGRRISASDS
Summary of the method: as §1

OR1L1 = test system: T9, OR1L1
T9 sequence (whole entry): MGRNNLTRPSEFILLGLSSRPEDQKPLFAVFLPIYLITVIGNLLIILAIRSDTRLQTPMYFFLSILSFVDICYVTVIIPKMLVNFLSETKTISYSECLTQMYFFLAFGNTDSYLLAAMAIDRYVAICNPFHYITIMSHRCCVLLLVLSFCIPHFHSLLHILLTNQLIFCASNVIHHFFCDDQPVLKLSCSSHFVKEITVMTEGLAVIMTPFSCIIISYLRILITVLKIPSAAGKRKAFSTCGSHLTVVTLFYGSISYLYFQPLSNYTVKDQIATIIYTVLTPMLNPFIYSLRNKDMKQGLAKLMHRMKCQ
Summary of the method: as §1

OR1L3 (Homo sapiens) = biological target: T10, OR1L3 (Homo sapiens) (UniProt Q8NH93)
T10 sequence (whole entry): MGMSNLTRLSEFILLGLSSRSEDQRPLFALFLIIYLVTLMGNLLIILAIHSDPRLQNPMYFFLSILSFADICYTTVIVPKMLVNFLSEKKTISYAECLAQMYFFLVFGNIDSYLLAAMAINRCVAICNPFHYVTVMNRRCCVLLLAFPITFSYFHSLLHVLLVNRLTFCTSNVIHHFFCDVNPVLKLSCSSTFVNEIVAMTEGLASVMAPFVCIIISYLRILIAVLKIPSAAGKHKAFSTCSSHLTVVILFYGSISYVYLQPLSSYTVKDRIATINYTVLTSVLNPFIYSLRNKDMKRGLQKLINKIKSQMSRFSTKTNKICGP
Summary of the method: as §1

OR1L4 (Homo sapiens) = biological target: T11, OR1L4 (Homo sapiens) (UniProt Q8NGR5)
T11 sequence (whole entry): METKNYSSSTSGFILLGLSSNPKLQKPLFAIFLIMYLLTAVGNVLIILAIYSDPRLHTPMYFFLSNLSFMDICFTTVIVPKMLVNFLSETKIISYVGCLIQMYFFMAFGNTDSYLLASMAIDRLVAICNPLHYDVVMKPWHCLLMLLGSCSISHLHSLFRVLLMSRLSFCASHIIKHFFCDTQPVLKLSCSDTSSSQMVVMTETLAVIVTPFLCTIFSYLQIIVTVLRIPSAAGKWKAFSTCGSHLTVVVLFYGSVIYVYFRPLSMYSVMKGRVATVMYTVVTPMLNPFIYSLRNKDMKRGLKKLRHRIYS
Summary of the method: as §1

OR1L4 = test system: T12, OR1L4
T12 sequence (whole entry): T11 sequence (whole entry) with G234R
Summary of the method: as §1

OR1L6 = test system: T13, OR1L6
T13 sequence (whole entry): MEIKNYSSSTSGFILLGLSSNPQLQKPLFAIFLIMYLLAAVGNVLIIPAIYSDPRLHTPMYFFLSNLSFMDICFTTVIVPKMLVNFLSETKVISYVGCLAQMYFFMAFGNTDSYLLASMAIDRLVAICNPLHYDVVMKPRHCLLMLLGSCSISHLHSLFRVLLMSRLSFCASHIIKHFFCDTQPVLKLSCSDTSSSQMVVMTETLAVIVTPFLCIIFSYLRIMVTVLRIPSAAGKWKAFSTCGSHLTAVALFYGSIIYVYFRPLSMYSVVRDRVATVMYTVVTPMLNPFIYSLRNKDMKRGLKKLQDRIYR
Summary of the method: as §1

OR1L8 (Homo sapiens) = biological target: T14, OR1L8 (Homo sapiens) (UniProt Q8NGR8)
T14 sequence (whole entry): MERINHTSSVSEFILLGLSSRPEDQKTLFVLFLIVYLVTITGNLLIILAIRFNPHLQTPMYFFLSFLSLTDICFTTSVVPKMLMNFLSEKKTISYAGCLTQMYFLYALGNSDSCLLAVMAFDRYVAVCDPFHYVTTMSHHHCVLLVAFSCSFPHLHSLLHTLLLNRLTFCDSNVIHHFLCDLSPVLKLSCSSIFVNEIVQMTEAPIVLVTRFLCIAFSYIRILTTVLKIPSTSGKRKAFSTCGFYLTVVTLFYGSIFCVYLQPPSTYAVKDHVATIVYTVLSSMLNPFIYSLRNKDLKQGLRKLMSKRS
Summary of the method: as §1

OR1L8 T27P R211P = test system: T15, OR1L8 T27P R211P
T15 sequence (whole entry): T14 sequence (whole entry) with T27P, R211P
Summary of the method: as §1

OR1M1 (Homo sapiens) = biological target: T16, OR1M1 (Homo sapiens) (UniProt Q8NGA1)
T16 sequence (whole entry): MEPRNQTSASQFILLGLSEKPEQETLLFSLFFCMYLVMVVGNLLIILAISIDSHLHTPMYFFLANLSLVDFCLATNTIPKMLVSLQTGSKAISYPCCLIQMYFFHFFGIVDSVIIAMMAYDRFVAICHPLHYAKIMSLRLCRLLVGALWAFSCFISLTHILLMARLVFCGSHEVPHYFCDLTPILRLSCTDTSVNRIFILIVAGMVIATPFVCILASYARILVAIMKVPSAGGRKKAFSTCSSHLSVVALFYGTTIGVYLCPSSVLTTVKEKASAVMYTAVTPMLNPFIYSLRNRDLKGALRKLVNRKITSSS
Summary of the method: as §1

OR1N1 (Homo sapiens) = biological target: T17, OR1N1 (Homo sapiens) (UniProt Q8NGS0)
T17 sequence (whole entry): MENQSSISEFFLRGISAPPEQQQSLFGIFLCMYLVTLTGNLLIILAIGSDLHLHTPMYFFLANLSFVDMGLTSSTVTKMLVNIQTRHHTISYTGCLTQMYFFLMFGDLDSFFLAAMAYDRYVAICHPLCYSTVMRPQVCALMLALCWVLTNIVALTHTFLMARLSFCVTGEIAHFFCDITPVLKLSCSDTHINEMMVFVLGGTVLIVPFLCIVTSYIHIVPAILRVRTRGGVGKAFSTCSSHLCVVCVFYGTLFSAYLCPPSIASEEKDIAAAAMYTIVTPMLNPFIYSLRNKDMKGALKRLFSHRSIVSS
Summary of the method: as §1

OR1N2 W37R = test system: T18, OR1N2 W37R
T18 sequence (whole entry): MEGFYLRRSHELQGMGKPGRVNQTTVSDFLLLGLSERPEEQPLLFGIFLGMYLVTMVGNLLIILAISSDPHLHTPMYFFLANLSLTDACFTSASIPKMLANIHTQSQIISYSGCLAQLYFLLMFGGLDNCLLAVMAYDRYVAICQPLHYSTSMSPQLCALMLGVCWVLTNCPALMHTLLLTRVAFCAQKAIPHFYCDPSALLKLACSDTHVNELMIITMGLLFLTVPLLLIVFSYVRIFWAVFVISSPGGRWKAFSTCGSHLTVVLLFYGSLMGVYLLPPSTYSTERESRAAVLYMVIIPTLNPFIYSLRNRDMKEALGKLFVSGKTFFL
Summary of the method: as §1

Measured: odorant receptor agonist call

CCC1OC(=O)C(O)=C1C (stereo not drawn)
inactive: all assays above
